Data set [1] deals with T1, Adenosine receptor A2b (Homo sapiens) (UniProt P29275).
T1 sequence (whole entry): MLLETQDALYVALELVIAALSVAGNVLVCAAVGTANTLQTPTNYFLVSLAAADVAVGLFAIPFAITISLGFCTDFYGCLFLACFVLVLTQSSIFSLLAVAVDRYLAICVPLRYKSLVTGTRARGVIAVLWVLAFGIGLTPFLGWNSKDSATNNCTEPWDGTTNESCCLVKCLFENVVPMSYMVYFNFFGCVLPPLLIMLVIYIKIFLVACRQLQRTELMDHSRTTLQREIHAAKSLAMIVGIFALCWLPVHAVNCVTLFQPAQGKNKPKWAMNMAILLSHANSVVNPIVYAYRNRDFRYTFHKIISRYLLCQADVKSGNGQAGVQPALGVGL
Put plainly: Displacement of [3H]MRS-1754 from human adenosine A2B receptor expressed in HEK293 cell membranes at 1 uM after 90 mins relative to control. A digest of the protocol: (§1)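 Membranes from HEK-293 cells stably transfected with human receptor, pre-treated with adenosine deaminase. Radioligands: 1 nM [3H]DPCPX (A1), 1 nM [3H]ZM241385 (A2A), 1.6 nM [3H]MRS-1754 (A2B), 2 nM [3H]HEMADO (A3). Buffers: Tris pH 7.4 (A1, A2A, A3) or pH 6.5 (A2B), with ADA. Incubated 90 min at room temperature, then filtered. Nonspecific binding defined with 100 µM NECA. Ki from 8 concentrations run in triplicate.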

For a further data set, the target named is Adenosine receptor A2a (Homo sapiens, UniProt P29274). Put plainly: Displacement of [3H]ZM241385 from human adenosine A2A receptor expressed in HEK293 cell membranes at 1 uM after 90 mins relative to control. The procedure, abridged: as §1
Background: Displacement assays read how much labelled ligand stays bound in the presence of the test substance.

The target in data set [2] is T2, Adenosine receptor A1 (Homo sapiens, UniProt P30542).
T2 sequence (P30542 whole entry): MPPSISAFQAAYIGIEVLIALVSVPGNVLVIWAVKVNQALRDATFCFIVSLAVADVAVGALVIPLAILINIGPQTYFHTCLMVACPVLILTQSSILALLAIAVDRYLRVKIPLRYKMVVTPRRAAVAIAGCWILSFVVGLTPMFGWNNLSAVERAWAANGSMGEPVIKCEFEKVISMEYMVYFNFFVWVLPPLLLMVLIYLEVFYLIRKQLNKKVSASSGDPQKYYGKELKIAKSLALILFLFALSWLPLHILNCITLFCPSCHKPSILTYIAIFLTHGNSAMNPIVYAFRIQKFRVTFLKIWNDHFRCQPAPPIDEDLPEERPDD
Put plainly: Antagonist activity at human adenosine A1 receptor expressed in HEK293 cells assessed as reduction in CPA-mediated inhibition of forskolin-stimulated cAMP level preincubated for 15 mins followed by CPA treatment for 15 mins and subsequent addition of forskolin measured after 30 mins by HTRF assay. The format is functional, cell-based. In general terms: Cyclic AMP is a second messenger, typically raised through Gs and lowered through Gi signalling.

Data set [3] addresses T2, Adenosine receptor A1. Put plainly: Displacement of [3H]DPCPX from human adenosine A1 receptor expressed in HEK293 cell membranes after 90 mins.
Data set [4] concerns the target T3, Adenosine receptor A3 (Homo sapiens) (UniProt P0DMS8).
T3 sequence (whole entry): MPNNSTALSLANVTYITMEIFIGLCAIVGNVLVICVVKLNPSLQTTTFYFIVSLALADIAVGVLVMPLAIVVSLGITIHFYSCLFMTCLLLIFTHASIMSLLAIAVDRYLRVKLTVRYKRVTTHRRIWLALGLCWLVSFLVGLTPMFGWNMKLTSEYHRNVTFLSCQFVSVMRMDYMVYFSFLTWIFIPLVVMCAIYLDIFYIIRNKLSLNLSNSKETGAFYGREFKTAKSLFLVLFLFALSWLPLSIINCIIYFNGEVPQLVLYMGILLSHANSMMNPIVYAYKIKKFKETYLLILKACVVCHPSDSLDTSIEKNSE
Put plainly: Displacement of [3H]HEMADO from human adenosine A3 receptor expressed in HEK293 cell membranes at 1 uM after 90 mins relative to control. The procedure, abridged: as §1

For data set [5], the system named is Rattus norvegicus. Put plainly: Natriuretic activity in Wistar rat at 0.1 mg/kg, po via gavage measured after 4 hrs. The class given is functional, organism-based. A digest of the protocol:
(§2)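 Male Wistar rats (250-300 g, n = 6) dosed orally at 5 mL/kg. Vehicles: DMAC 5%/NaOH/saline, or NMP 10%/PEG-400 20%/saline pH 12.0. Rats were then kept singly in metabolic cages without food or water for 4 h. Urine volume, Na+ and K+ were measured with a biochemistry analyser.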

Data set [6] deals with Rattus norvegicus. Put plainly: Diuretic activity in Wistar rat at 0.1 mg/kg, po via gavage measured after 4 hrs. The class given is functional, organism-based. The procedure, abridged:
as §2

Data set [7] has as its target T4, Adenosine receptor A1 (Homo sapiens) (UniProt P30542).
T4 sequence (whole entry): T2 sequence (P30542 whole entry)
Description: Displacement of [3H]DPCPX from human adenosine A1 receptor expressed in HEK293 cell membranes at 1 uM after 90 mins relative to control. A digest of the protocol:
as §1

The target in data set [8] is T4, Adenosine receptor A1 (Homo sapiens). Description: Antagonist activity at human adenosine A1 receptor expressed in HEK293 cells assessed as reduction in CPA-mediated inhibition of forskolin-stimulated cAMP level at 30 uM preincubated for 15 mins followed by CPA treatment for 15 mins and subsequent addition of forskolin measured after 30 mins by HTRF assay relative to control. The format is functional, cell-based. A digest of the protocol: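 Overnight HEK-A1 or HEK-A2B cultures were treated with 1 U/mL ADA for 90 min at 37°C. Compound was added for 15 min, then agonist for 15 min (1 nM CPA for A1; 70 nM NECA for A2B) at room temperature in incomplete DMEM with ADA. Rolipram (20 µM) was included for A1 only. cAMP was read by HTRF.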

Data set [9] concerns Liver. Put plainly: Metabolic stability in rat liver microsomes assessed as metabolic rate measured after 30 mins in presence of NADPH. The format is ADME, microsome. The following applies: 0.5 h.
The subject of data set [10] is Liver. Put plainly: Metabolic stability in human liver microsomes assessed as metabolic rate measured after 30 mins in presence of NADPH. The format is ADME, microsome. As to conditions: 0.5 h.
Data set [11] can be described thus: Metabolic stability in rat liver microsomes assessed as parent compound remaining measured after 30 mins in presence of NADPH. The following applies: read-out: Stability. The format is ADME, microsome. Background: Liver microsomes are vesicles of endoplasmic reticulum, rich in cytochrome P450 enzymes.
Data set [12] in a line: Metabolic stability in human liver microsomes assessed as parent compound remaining measured after 30 mins in presence of NADPH. The format is ADME, microsome. As to conditions: read-out: Stability.

Calls of active or inactive are those of the source. No cut-off for these calls is given here.

The inhibition is the relative decrease from the control value, in per cent. By Ki is commonly meant a dissociation constant, usually derived from enzyme kinetics or from competition with a known ligand.

Adenosine receptor A2a, sequence (P29274 whole entry): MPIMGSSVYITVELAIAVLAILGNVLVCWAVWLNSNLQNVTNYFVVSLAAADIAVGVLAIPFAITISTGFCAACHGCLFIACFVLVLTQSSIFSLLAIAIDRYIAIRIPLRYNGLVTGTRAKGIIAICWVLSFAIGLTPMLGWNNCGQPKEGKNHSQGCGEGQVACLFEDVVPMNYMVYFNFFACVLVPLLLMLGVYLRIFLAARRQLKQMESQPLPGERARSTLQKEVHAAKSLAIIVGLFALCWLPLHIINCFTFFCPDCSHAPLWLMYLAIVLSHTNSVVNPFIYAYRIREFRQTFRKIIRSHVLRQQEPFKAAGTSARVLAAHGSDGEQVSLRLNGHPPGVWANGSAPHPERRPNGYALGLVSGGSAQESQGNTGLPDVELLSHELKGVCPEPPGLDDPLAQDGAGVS

Regarding `CCCn1c(Oc2cccc(C(F)(F)F)c2)nc2nc(C3CCCC3)[nH]c2c1=O`, the inhibition turned out to be 0% in data set [1], 34% at Adenosine receptor A2a and 35% in data set [4]. The Ki at Adenosine receptor A1 [2] is 0.0059 µM; on Adenosine receptor A1 [3], 0.019 µM.
With `CCCn1c(=O)c2nc(C34CC5CC(CC3C5)C4)[nH]c2n(CCC)c1=O`, the result in the data set on Rattus norvegicus [5] and in the data set on Rattus norvegicus [6] was Active.
With `CCCn1c(NCCO)nc2nc(C3CCCC3)[nH]c2c1=O`, the inhibition in data set [7] amounted to 36%; in data set [1], 31%; on Adenosine receptor A2a, 5%; in data set [4], 0%.
For the molecule `CCCn1c(-c2cccc(C(=O)O)c2)nc2nc(C3CCCC3)[nH]c2c1=O`, the inhibition entry in data set [7] was “inactive”. Moreover, the inhibition in data set [8] is less than 50%.
As for `CCCn1c(OC2CCCC2)nc2nc(C3CCCC3)[nH]c2c1=O`, the inhibition in data set [1] was determined as 92%; on Adenosine receptor A2a it was 85%; in data set [4], 79%. Also, the Ki on Adenosine receptor A1 [2] was 0.013 µM; on Adenosine receptor A1 [3] it was 0.014 µM.
`CCCn1c(NCC(=O)O)nc2nc(C3CCCC3)[nH]c2c1=O`: the inhibition in [7] came out at 72%; in data set [1], 9%; at Adenosine receptor A2a, 0%; in data set [4], 0%.
For the molecule `C[C@]12CC[C@H]3[C@@H](CCC4=CC(=O)CC[C@@]43C)[C@@H]1CC[C@@H]2O` [TESTOSTERONE], the Drug metabolism with Liver [9] is recorded as greater than 1.52 nmol/min/mg; with Liver [10], 0.05 nmol/min/mg. Further, the values for the remaining at 0.5 h in [11] and in data set [12] were 2% and 84%, respectively.

Source of the values: ChEMBL document CHEMBL3992564, “Design and synthesis of novel, potent and selective hypoxanthine analogs as adenosine A1 receptor antagonists and their biological evaluation” (Bioorg Med Chem, 2017).
